In brackets after ≈: the same amount, converted by molar mass.
What was measured:
[1] = test system: Pseudomonas aeruginosa; assay: Antimicrobial activity against Pseudomonas aeruginosa harboring pBBR1MCS-3 expressing algU mutant gene by Etest method; type: functional
Method in brief: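 Etest MIC run in triplicate on a plasmid-carrying strain. The Mueller-Hinton agar contained tetracycline at 20 µg/ml for plasmid maintenance. The inoculum was about 1 × 10^7 CFU/ml in 0.85% NaCl, from an overnight LB culture grown at 37°C; 100 µl was spread per plate. One strip was placed per plate, with incubation at 37°C for 18 h.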

[2] = test system: Pseudomonas aeruginosa; assay: Antimicrobial activity against Pseudomonas aeruginosa harboring pBBR1MCS-3 expressing mucD mutant gene by Etest method
[3] = test system: Pseudomonas aeruginosa; assay: Antimicrobial activity against Pseudomonas aeruginosa harboring algU mutant gene by Etest method; type: functional
Method in brief: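 Etest MIC. Overnight LB cultures at 37°C were diluted in sterile 0.85% NaCl to about 1 × 10^7 CFU/ml. 100 µl was spread on Mueller-Hinton agar, one strip was placed per plate, and plates were incubated at 37°C for 18 h. Equal cell numbers were seeded per plate, and results were verified in triplicate. PA14 wild type was included in each set as a susceptibility control.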

[4] = test system: Pseudomonas aeruginosa; assay: Antimicrobial activity against Pseudomonas aeruginosa harboring pBBR-algU complemented gene by Etest method
[5] = test system: Pseudomonas aeruginosa; assay: Antimicrobial activity against wild type Pseudomonas aeruginosa by Etest method
[6] = test system: Pseudomonas aeruginosa PAO1; assay: Activity of Beta-lactamase in Pseudomonas aeruginosa PAO1 PA4522 harboring ampD mutant gene assessed as nitrocefin hydrolysis per mg of protein by spectrophotometry
Method in brief: (§1)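 Cells grown to OD600 1.0, pelleted and resuspended in 0.1 M KH2PO4-Na2HPO4 pH 7.0. Crude extract made by two freeze-thaw cycles plus sonication on ice. β-Lactamase read as absorbance change at 485 nm with 50 µM nitrocefin in the same pH 7.0 phosphate buffer. Extract protein measured by BCA against a bovine serum albumin standard.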

[7] = test system: Pseudomonas aeruginosa PAO1; assay: Activity of Beta-lactamase in Pseudomonas aeruginosa PAO1 PA4020 harboring mpl mutant gene assessed as nitrocefin hydrolysis per mg of protein by spectrophotometry; method in brief: as §1
[8] = test system: Pseudomonas aeruginosa; assay: Antimicrobial activity against Pseudomonas aeruginosa PA14 PA5001 harboring mutation in putative glycosyl-transferase by broth microdilution method relative to wild type
[9] = test system: Pseudomonas aeruginosa PA14; assay: Activity of Beta-lactamase in Pseudomonas aeruginosa PA14 PA4020 harboring complemented mpl mutant gene assessed as nitrocefin hydrolysis per mg of protein by spectrophotometry; method in brief: as §1
[10] = test system: Pseudomonas aeruginosa PA14; assay: Activity of Beta-lactamase in Pseudomonas aeruginosa PA14 PA4522 harboring ampD mutant gene assessed as nitrocefin hydrolysis per mg of protein by spectrophotometry; method in brief: as §1

Row | Structure (SMILES) | MIC [1] [µg/mL] | MIC [2] [µg/mL] | MIC [3] [µg/mL] | MIC [4] [µg/mL] | MIC [5] [µg/mL] | Activity [6] [nmol/min] | Activity [7] [nmol/min] | fold change (FC) [8] | Activity [9] [nmol/min] | Activity [10] [nmol/min]
1 | C[C@@H](O)[C@H]1C(=O)N2C(C(=O)O)=C(SCCNC=N)C[C@H]12 [IMIPENEM ANHYDROUS] | 0.38 (≈ 1.27 µM) | 0.25 (≈ 0.835 µM) | 0.38 (≈ 1.27 µM) | 0.5 (≈ 1.67 µM) | 0.5 (≈ 1.67 µM) | – | – | – | – | –
2 | CC(C)(O/N=C(\C(=O)N[C@@H]1C(=O)N2C(C(=O)[O-])=C(C[n+]3ccccc3)CS[C@H]12)c1csc(N)n1)C(=O)O [CEFTAZIDIME] | – | – | – | – | – | 74 | 168 | 3 | 7.3 | 31
